Structures can show the parent of a compound that is named as a salt. A value given as a limit tells only on which side of the number the result lay.

The test system of the first assay is Kir7.1.
Test: not given
The following applies: read-out: IC50 Kir7.1; ref Lewis et al., [2009]; cited from earlier work.
In the case of `O=[N+]([O-])c1ccc(CN2CCOCCOCCN(Cc3ccc([N+](=O)[O-])cc3)CCOCC2)cc1` [VU590, 7,13-bis[(4-nitrophenyl)methyl]-1,4,10-trioxa-7,13-diazacyclopentadecanedihydrochloride], the IC50 was around 8 µM.

For another assay, the target named is T1, Kir7.1-M125R (Homo sapiens, UniProt O60928, M125R).
T1 sequence (O60928 1-360 M125R): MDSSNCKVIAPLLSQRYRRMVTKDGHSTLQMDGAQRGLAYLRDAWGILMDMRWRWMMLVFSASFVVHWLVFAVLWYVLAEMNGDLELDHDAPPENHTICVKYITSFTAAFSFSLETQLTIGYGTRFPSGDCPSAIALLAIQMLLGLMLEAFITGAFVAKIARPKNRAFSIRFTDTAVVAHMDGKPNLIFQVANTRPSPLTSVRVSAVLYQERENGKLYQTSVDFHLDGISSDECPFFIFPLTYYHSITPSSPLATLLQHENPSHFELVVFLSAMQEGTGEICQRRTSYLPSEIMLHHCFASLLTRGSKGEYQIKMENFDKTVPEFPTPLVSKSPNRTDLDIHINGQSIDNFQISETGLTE
Description: Tl+ flux assay, polyclonal Kir7.1-M125R T-REx-HEK-293 cells. The class given is cell-based.
Conditions: not given
`N=c1n(Cc2ccccc2)c2ccccc2n1CC(O)COc1ccc(OCc2ccccc2)cc1` (centres unmarked) [Compound 11, 1-(3-benzyl-2-imino-2,3-dihydro-1H-benzo[d]imidazol-1-yl)-3-(4-(benzyloxy)phenoxy)propan-2-ol]: the “activity toward Kir7.1” value was “lost activity”.
Same read-out and setting: the value for `N=c1n(Cc2ccccc2)c2ccccc2n1CC(O)CN1CCOCC1` (centres unmarked) [Compound 9, 1-(3-benzyl-2-imino-2,3-dihydro-1H-benzo[d]imidazol-1-yl)-3-morpholinopropan-2-ol] was “lost activity”.

In another assay the test system is Kir1.1.
Test: not given
Conditions: read-out: Kir1.1 inhibitor potency; ref Lewis et al., [2009]; cited from earlier work.
As to `O=[N+]([O-])c1ccc(CN2CCOCCOCCN(Cc3ccc([N+](=O)[O-])cc3)CCOCC2)cc1` [VU590, 7,13-bis[(4-nitrophenyl)methyl]-1,4,10-trioxa-7,13-diazacyclopentadecanedihydrochloride], the IC50 is around 0.3 µM.

In a further assay the target is T2, Kir1.1 (S44D) (Rattus norvegicus, UniProt P35560, S44D).
T2 sequence (P35560 1-391 S44D): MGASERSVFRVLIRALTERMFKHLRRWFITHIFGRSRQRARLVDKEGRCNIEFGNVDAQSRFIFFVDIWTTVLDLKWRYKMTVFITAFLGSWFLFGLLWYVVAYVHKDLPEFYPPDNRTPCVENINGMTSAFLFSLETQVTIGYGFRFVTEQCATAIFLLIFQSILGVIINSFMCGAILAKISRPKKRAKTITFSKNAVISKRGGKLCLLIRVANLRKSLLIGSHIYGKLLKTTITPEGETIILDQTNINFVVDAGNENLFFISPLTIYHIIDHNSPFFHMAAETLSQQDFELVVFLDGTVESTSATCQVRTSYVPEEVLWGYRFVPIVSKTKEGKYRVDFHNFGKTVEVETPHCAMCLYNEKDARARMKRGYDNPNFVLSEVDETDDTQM
Description: Tl+ flux assay, tetracycline-inducible Kir1.1-S44D T-REx-HEK-293 cells. The assay is classed as cell-based. Conditions: IC50 Kir1.1, Tl+ flux, mean ± SEM (n = 3). The gist of the method: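 Monoclonal C1 T-REx-HEK-293 Kir1.1-S44D cells were grown in DMEM with 10% FBS, penicillin/streptomycin, 5 μg/mL blasticidin S and 250 μg/mL hygromycin. Channel expression was induced overnight with tetracycline. Cells were loaded with FluoZin-2 and pre-treated with test compound from 1:3 serial dilutions. Extracellular Tl+ was then added and fluorescence imaged kinetically at 20–23°C. CRC, mean ± SEM, n = 3.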
For the compound `COc1ccccc1OCC(O)Cn1c(=N)n(Cc2ccccc2)c2ccccc21` (centres unmarked) [Compound 21, 1-(3-benzyl-2-imino-2,3-dihydro-1H-benzo[d]imidazol-1-yl)-3-(2-methoxyphenoxy)propan-2-ol], the IC50 was determined as 19.3 ± 1.5 µM.
Same read-out and setting: under `N=c1n(Cc2ccc(Cl)cc2)c2ccccc2n1CC(O)COc1ccc(Cl)cc1` (centres unmarked) [Compound 23, 1-(3-(4-chlorobenzyl)-2-imino-2,3-dihydro-1H-benzo[d]imidazol-1-yl)-3-(4-chlorophenoxy)propan-2-ol] stands 6.53 ± 3.9 µM.
`N=c1n(Cc2ccccc2)c2ccccc2n1CC(O)COc1ccccc1` (centres unmarked) [Compound 5, 1-(3-benzyl-2-imino-2,3-dihydro-1H-benzo[d]imidazol-1-yl)-3-phenoxypropan-2-ol] showed an IC50 of 11.7 ± 4.1 µM.
The same measure, in the same setting: under `Cn1c(=N)n(CC(O)COc2ccc(C(F)(F)F)cc2)c2ccccc21` (centres unmarked) [Compound 26, 1-(2-imino-3-methyl-2,3-dihydro-1H-benzo[d]imidazol-1-yl)-3-(4-(trifluoromethyl)phenoxy)propan-2-ol] stands 6.97 ± 2 µM.
Same read-out and setting: under `N#Cc1cc(F)cc(OCC(O)Cn2c(=N)n(Cc3ccccc3)c3ccccc32)c1` (centres unmarked) [Compound 19, 3-(3-(3-benzyl-2-imino-2,3-dihydro-1H-benzo[d]imidazol-1-yl)-2-hydroxypropoxy)-5-fluorobenzonitrile] stands 14.3 ± 1.5 µM; under `N=c1n(Cc2ccccc2)c2ccccc2n1CC(O)COc1cccc(Cl)c1` (centres unmarked) [Compound 18, 1-(3-benzyl-2-imino-2,3-dihydro-1H-benzo[d]imidazol-1-yl)-3-(3-chlorophenoxy)propan-2-ol], 11.7 ± 2.1 µM; under `N=c1n(Cc2ccccc2)c2ccccc2n1CC(O)COc1cc(F)cc(F)c1` (centres unmarked) [Compound 7, 1-(3-benzyl-2-imino-2,3-dihydro-1H-benzo[d]imidazol-1-yl)-3-(3,5-difluorophenoxy)propan-2-ol], 7.57 ± 2.2 µM.
Still for that read-out and setting: the value for `Cc1ccc(OCC(O)Cn2c(=N)n(C)c3ccccc32)cc1` (centres unmarked) [Compound 25, 1-(2-imino-3-methyl-2,3-dihydro-1H-benzo[d]imidazol-1-yl)-3-(p-tolyloxy)propan-2-ol] was 13 ± 2.6 µM.
`CC(C)c1ccc(OCC(O)Cn2c(=N)n(Cc3ccccc3)c3ccccc32)cc1` (centres unmarked) [Compound 8, 1-(3-benzyl-2-imino-2,3-dihydro-1H-benzo[d]imidazol-1-yl)-3-(4-isopropylphenoxy)propan-2-ol] registered an IC50 of 6.77 ± 1.7 µM.
Still for that read-out and setting: under `COc1ccc(OCC(O)Cn2c(=N)n(Cc3ccccc3)c3ccccc32)cc1` (centres unmarked) [Compound 13, 1-(3-benzyl-2-imino-2,3-dihydro-1H-benzo[d]imidazol-1-yl)-3-(4-methoxyphenoxy)propan-2-ol] stands 12.7 ± 1.2 µM; under `N=c1n(Cc2ccc(Cl)cc2)c2ccccc2n1CC(O)COc1ccccc1` (centres unmarked) [Compound 22, 1-(3-(4-chlorobenzyl)-2-imino-2,3-dihydro-1H-benzo[d]imidazol-1-yl)-3-phenoxypropan-2-ol], 14.7 ± 2.1 µM; under `N=c1n(Cc2ccccc2)c2ccccc2n1CC(O)COc1ccc(OCc2ccccc2)cc1` (centres unmarked) [Compound 11, 1-(3-benzyl-2-imino-2,3-dihydro-1H-benzo[d]imidazol-1-yl)-3-(4-(benzyloxy)phenoxy)propan-2-ol], 5.23 ± 0.59 µM.
The same measure, in the same setting: the value for `Cc1ccccc1OCC(O)Cn1c(=N)n(Cc2ccccc2)c2ccccc21` (centres unmarked) [Compound 6, 1-(3-benzyl-2-imino-2,3-dihydro-1H-benzo[d]imidazol-1-yl)-3-(o-tolyloxy)propan-2-ol] was 11.9 ± 2.2 µM; that for `N#Cc1ccc(OCC(O)Cn2c(=N)n(Cc3ccccc3)c3ccccc32)cc1` (centres unmarked) [Compound 12, 4-(3-(3-benzyl-2-imino-2,3-dihydro-1H-benzo[d]imidazol-1-yl)-2-hydroxypropoxy)benzonitrile] was 15.7 ± 2.1 µM.
As for `N=c1n(Cc2ccccc2)c2ccccc2n1CC(O)CN1CCOCC1` (centres unmarked) [Compound 9, 1-(3-benzyl-2-imino-2,3-dihydro-1H-benzo[d]imidazol-1-yl)-3-morpholinopropan-2-ol], the IC50 is above 100 µM.
With `Cc1cc(C)cc(OCC(O)Cn2c(=N)n(Cc3ccccc3)c3ccccc32)c1` (centres unmarked) [Compound 20, 1-(3-benzyl-2-imino-2,3-dihydro-1H-benzo[d]imidazol-1-yl)-3-(3,5-dimethylphenoxy)propan-2-ol], the IC50 stood at 16 ± 2 µM.
Same read-out and setting: under `Cc1cccc(OCC(O)Cn2c(=N)n(Cc3ccccc3)c3ccccc32)c1` (centres unmarked) [Compound 4, 1-(3-benzyl-2-imino-2,3-dihydro-1H-benzo[d]imidazol-1-yl)-3-(m-tolyloxy)propan-2-ol] stands 11.2 ± 2.8 µM; under `N=c1n(Cc2ccccc2)c2ccccc2n1CC(O)COc1ccc(Cl)cc1Cl` (centres unmarked) [Compound 2, 1-(3-benzyl-2-imino-2,3-dihydro-1H-benzo[d]imidazol-1-yl)-3-(2,4-dichlorophenoxy)propan-2-ol], 7.07 ± 2.3 µM; under `COc1cccc(Cn2c(=N)n(CC(O)COc3ccc(C)cc3)c3ccccc32)c1` (centres unmarked) [Compound 24, 1-(2-imino-3-(3-methoxybenzyl)-2,3-dihydro-1H-benzo[d]imidazol-1-yl)-3-(p-tolyloxy)propan-2-ol], 13.7 ± 4.4 µM.
On the same count and under the same terms, the value for `N=c1n(Cc2ccccc2)c2ccccc2n1CC(O)COc1ccc(Cc2ccccc2)cc1` (centres unmarked) [Compound 10, 1-(3-benzyl-2-imino-2,3-dihydro-1H-benzo[d]imidazol-1-yl)-3-(4-benzylphenoxy)propan-2-ol] was 6.13 ± 0.23 µM; that for `COc1cccc(OCC(O)Cn2c(=N)n(Cc3ccccc3)c3ccccc32)c1` (centres unmarked) [Compound 14, 1-(3-benzyl-2-imino-2,3-dihydro-1H-benzo[d]imidazol-1-yl)-3-(3-methoxyphenoxy)propan-2-ol] was 10.1 ± 2.9 µM.
Same read-out and setting: the value for `N=c1n(Cc2ccccc2)c2ccccc2n1CC(O)COc1ccccc1Cl` (centres unmarked) [Compound 15, 1-(3-benzyl-2-imino-2,3-dihydro-1H-benzo[d]imidazol-1-yl)-3-(2-chlorophenoxy)propan-2-ol] was 8.6 ± 1.2 µM; that for `N=c1n(Cc2ccccc2)c2ccccc2n1CC(O)COc1ccc(Cl)cc1` (centres unmarked) [Compound 3, 1-(3-benzyl-2-imino-2,3-dihydro-1H-benzo[d]imidazol-1-yl)-3-(4-chlorophenoxy)propan-2-ol] was 6.57 ± 3.8 µM.
`N#Cc1ccc(F)c(OCC(O)Cn2c(=N)n(Cc3ccccc3)c3ccccc32)c1` (centres unmarked) [Compound 17, 3-(3-(3-benzyl-2-imino-2,3-dihydro-1H-benzo[d]imidazol-1-yl)-2-hydroxypropoxy)-4-fluorobenzonitrile]: the IC50 came to 8.27 ± 0.29 µM.
On the same count and under the same terms, the value for `Cc1cc(OCC(O)Cn2c(=N)n(Cc3ccccc3)c3ccccc32)ccc1Br` (centres unmarked) [Compound 16, 1-(3-benzyl-2-imino-2,3-dihydro-1H-benzo[d]imidazol-1-yl)-3-(4-bromo-3-methylphenoxy)propan-2-ol] was 8.53 ± 1.7 µM.

Source of the values: paper PMC3254186 (Frontiers in Pharmacology, 2011).
